Reference: ChEMBL document CHEMBL5705892, “MK-2206, an allosteric Akt inhibitor, enhances antitumor efficacy by standard chemotherapeutic agents or molecular targeted drugs in vitro and in vivo” (Mol Cancer Ther, 2010)
Activity calls are given as the source filed them. The rule behind the calls is not given here.

Assays:
MDA-MB-468 [1] = experiment: Synergistic antiproliferative activity against human MDA-MB-468 cells assessed as combination index at ED75 measured after 96 hrs in presence of lapatinib by celltiter-glo assay; assay type: functional
MDA-MB-468 [2] = experiment: Synergistic antiproliferative activity against human MDA-MB-468 cells assessed as combination index at ED90 measured after 72 hrs in presence of lapatinib by celltiter-glo assay; assay type: functional
A2780 [3] = experiment: Induction of apoptosis in human A2780 cells assessed as increase in caspase-3/7 activity at 0.0625 to 1 uM incubated for 24 hrs prior to addition of carboplatin and measured after 24 hrs by caspase-glo 3/7 assay; assay type: functional, cell-based; conditions: dose 0.0625-1 µM
HCC1954 [4] = experiment: Synergistic antiproliferative activity against human HCC1954 cells assessed as combination index at ED75 measured after 96 hrs in presence of lapatinib by celltiter-glo assay; assay type: functional
NCI-H460 [5] = experiment: Induction of apoptosis in human NCI-H460 cells assessed as fold induction of capsase-3/7 activity measured after 24 to 48 hrs in presence of gemcitabine by caspase-glo 3/7 assay; assay type: functional; conditions: time 24-48 hrs
[6] = molecular target: RAC-alpha serine/threonine-protein kinase (Homo sapiens) (UniProt P31749); experiment: Inhibition of AKT in human HCC827 cells assessed as reduction in PRAS40 phosphorylation at T246 residue at 5 umol/L measured after 5 hrs in presence of erlotinib by Western blot analysis; assay type: cell-based; conditions: dose 5.0 µmol/L
[7] = molecular target: RAC-alpha serine/threonine-protein kinase (Homo sapiens) (UniProt P31749); experiment: Inhibition of AKT phosphorylation at S473 residue in human NCI-H1993 cells at 3 umol/L measured after 4 to 24 hrs in presence of carboplatin by MSD assay; conditions: time 4-24 hrs
NCI-H292 [8] = experiment: Antitumor activity against human NCI-H292 cells xenografted in CD-1 mouse assessed as tumor growth suppression at 120 mg/kg, po administered 3 times per week for 2 weeks and measured twice a week during compound dosing by caliper method; assay type: functional, organism-based
Summary of the method: (§1)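 Female CD1-nude mice carried s.c. NCI-H292 cells in Matrigel/PBS and were randomized at 0.2 cm³, n = 5. […] MK-2206 (30% Captisol) was given 2 h later at 120 mg/kg po on days 0, 2, 4, 7, 9, 11, or at 360 mg/kg on days 0 and 7. Control received vehicle. Caliper volume twice weekly.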

NCI-H460 [9] = experiment: Synergistic antiproliferative activity against human NCI-H460 cells assessed as combination index at ED50 measured after 72 hrs in presence of doxorubicin by celltiter-glo assay; assay type: functional
NCI-H1299 = experiment: Synergistic antiproliferative activity against human NCI-H1299 cells assessed as combination index at ED90 measured after 72 hrs in presence of erlotinib by celltiter-glo assay; assay type: functional
A2780 [10] = experiment: Cell cycle arrest in human A2780 cells assessed as increase in accumulation of cells at sub-G1 phase measured after 72 hrs in presence of 5-FU by propidium iodide staining based flow cytometry; assay type: functional
Calu-6 = experiment: Synergistic antiproliferative activity against human Calu-6 cells assessed as combination index at ED75 measured after 72 hrs in presence of erlotinib by celltiter-glo assay; assay type: functional
Summary of the method: (§2)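 Cells grown in RPMI 1640 with 10% heat-inactivated FBS at 37°C, 5% CO₂. Seeded at 2 to 3 × 10³ per well; drugs added 24 h later. […] Viability read as cellular ATP by CellTiter-Glo. CI calculated by Chou–Talalay from median-effect plots at ED50, ED75 and ED90.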

MDA-MB-468 [11] = experiment: Synergistic antiproliferative activity against human MDA-MB-468 cells assessed as combination index at ED50 measured after 72 hrs in presence of docetaxel by celltiter-glo assay; assay type: functional; summary of the method: as §2
NCI-H441 = experiment: Synergistic antiproliferative activity against human NCI-H441 cells assessed as combination index at ED25 to ED90 measured after 72 hrs in presence of carboplatin by celltiter-glo assay; assay type: functional
NCI-H292 [12] = experiment: Antiproliferative activity against human NCI-H292 cells assessed as reduction in cell proliferation measured after 72 hrs by celltiter-glo assay; assay type: functional, cell-based; conditions: NCI-H292, 72 h
Summary of the method: (§3)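 Cells in RPMI 1640 with 10% heat-inactivated FBS at 37°C and 5% CO₂ were seeded at 2 to 3 × 10³ per well. […] Growth was read as cellular ATP by CellTiter-Glo.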

NCI-H292 [13] = experiment: Antitumor activity against human NCI-H292 cells xenografted in CD-1 mouse assessed as tumor growth suppression at 120 mg/kg, po administered 3 times per week for 2 weeks starting 2 hrs post-erlotinib treatment and measured twice a week during compound dosing by caliper method; assay type: functional, organism-based; summary of the method: as §1
NCI-H358 = experiment: Synergistic antiproliferative activity against human NCI-H358 cells assessed as combination index at ED50 measured after 72 hrs in presence of erlotinib by celltiter-glo assay; assay type: functional
BT-474 = experiment: Synergistic antiproliferative activity against human BT-474 cells assessed as combination index at ED50 measured after 72 hrs in presence of docetaxel by celltiter-glo assay; assay type: functional; summary of the method: as §2
HCC70 = experiment: Synergistic antiproliferative activity against human HCC70 cells assessed as combination index at ED75 measured after 96 hrs in presence of lapatinib by celltiter-glo assay; assay type: functional
HCC1954 [14] = experiment: Synergistic antiproliferative activity against human HCC1954 cells assessed as combination index at ED75 treated 24 hrs prior to lapatinib and measured after 72 hrs by celltiter-glo assay; assay type: functional; conditions: time 96 hrs
MDA-MB-468 [15] = experiment: Antiproliferative activity against human MDA-MB-468 cells assessed as reduction in cell proliferation measured after 72 hrs by celltiter-glo assay; assay type: functional, cell-based; conditions: MDA-MB-468, 72 h; summary of the method: as §3
[16] = molecular target: RAC-alpha serine/threonine-protein kinase (Homo sapiens) (UniProt P31749); experiment: Inhibition of AKT in human A-431 cells assessed as reduction in AKT phosphorylation at S473 residue at 5 umol/L measured after 5 hrs by Western blot analysis; assay type: cell-based; conditions: dose 5.0 µmol/L
Summary of the method: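 Cells were lysed in Tris-HCl pH 7.5, 150 mM NaCl, 1% Triton X-100 with protease and phosphatase inhibitors. Lysates were run on SDS-PAGE, transferred to nitrocellulose and probed with phospho-specific antibodies.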

NCI-H460 [17] = experiment: Synergistic antiproliferative activity against human NCI-H460 cells assessed as combination index at ED50 measured after 72 hrs in presence of carboplatin by celltiter-glo assay; assay type: functional
[18] = Toxicity in human NCI-H292 cells xenografted CD-1 mouse assessed as death at 120 mg/kg, po administered 3 times per week for 2 weeks starting 2 hrs post-erlotinib treatment and measured during compound dosing; assay type: organism-based; conditions: in vivo, 336 h
Summary of the method: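 NCI-H292 cells in 50% Matrigel/PBS injected s.c. into flank of female CD1-nude mice; dosing began after 2 wk at mean tumour 0.2 cm³, n = 5/group. […] Body weight and signs monitored; treatment ended day 16.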

MDA-MB-468 [19] = experiment: Synergistic antiproliferative activity against human MDA-MB-468 cells assessed as combination index at ED75 measured after 72 hrs in presence of lapatinib by celltiter-glo assay; assay type: functional
NCI-N87 = experiment: Synergistic antiproliferative activity against lapatinib pretreated human NCI-N87 cells assessed as combination index at ED50 measured after 72 hrs by celltiter-glo assay; assay type: functional
BT-20 = experiment: Synergistic antiproliferative activity against human BT-20 cells assessed as combination index at ED50 measured after 72 hrs in presence of docetaxel by celltiter-glo assay; assay type: functional; summary of the method: as §2

Sequence of RAC-alpha serine/threonine-protein kinase (Homo sapiens) (P31749 whole entry): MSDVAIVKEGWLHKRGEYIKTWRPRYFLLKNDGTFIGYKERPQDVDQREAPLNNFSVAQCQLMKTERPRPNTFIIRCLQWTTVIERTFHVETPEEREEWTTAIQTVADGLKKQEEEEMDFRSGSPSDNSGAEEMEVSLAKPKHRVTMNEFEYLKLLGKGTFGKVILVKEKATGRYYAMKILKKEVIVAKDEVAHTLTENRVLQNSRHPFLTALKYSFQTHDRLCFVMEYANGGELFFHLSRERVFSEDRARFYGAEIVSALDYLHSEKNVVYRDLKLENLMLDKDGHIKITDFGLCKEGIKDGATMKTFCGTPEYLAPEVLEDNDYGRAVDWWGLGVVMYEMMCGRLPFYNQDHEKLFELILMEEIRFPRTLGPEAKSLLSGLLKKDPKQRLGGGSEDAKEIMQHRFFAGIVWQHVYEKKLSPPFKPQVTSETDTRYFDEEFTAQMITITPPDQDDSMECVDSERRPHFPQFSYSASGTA

Structure (SMILES): Cl.NC1(c2ccc(-c3nc4ccn5c(=O)[nH]nc5c4cc3-c3ccccc3)cc2)CCC1
- CI75 (MDA-MB-468 [1]): 0.18
- CI90 (MDA-MB-468 [2]): 0.16
- Activity (A2780 [3]): inactive
- CI75 (HCC1954 [4]): 0.18
- fold change (FC) (NCI-H460 [5]): 1.6
- inhibition [6]: Active
- inhibition [7]: Active
- Activity (NCI-H292 [8]): inactive
- CI50 (NCI-H460 [9]): 0.27
- CI90 (NCI-H1299): 0.52
- Activity (A2780 [10]): Dose-Dependent Effect
- CI75 (Calu-6): 0.25
- CI50 (MDA-MB-468 [11]): 0.9
- CI (NCI-H441): 0.46
- IC50 (NCI-H292 [12]): 5.2 µM
- Activity (NCI-H292 [13]): Active
- CI50 (NCI-H358): 0.44
- CI50 (BT-474): 1
- CI75 (HCC70): 0.18
- CI75 (HCC1954 [14]): 0.18
- IC50 (MDA-MB-468 [15]): 2.6 µM
- inhibition [16]: Active
- CI50 (NCI-H460 [17]): 0.35
- Activity [18]: Non-Toxic
- CI75 (MDA-MB-468 [19]): 0.25
- CI50 (NCI-N87): 0.18
- CI50 (BT-20): 1
